# Experimental data collected from several papers.
# Each line is one published result; the experiments were not run side by side.
# Read-out: cell growth or viability
SMILES,cell line,technique,concentration,time,endpoint,value
N.N.[Cl][Pt][Cl],MCF7,MTT,,48 h,IC50,9.9 µM
CC(C)C[C@@H](NC(=O)[C@H](C)NC(=O)CNC(=O)[C@@H](NC=O)C(C)C)C(=O)N[C@@H](C)C(=O)N[C@@H](C(=O)N[C@H](C(=O)N[C@@H](C(=O)N[C@@H](Cc1c[nH]c2ccccc12)C(=O)N[C@H](CC(C)C)C(=O)N[C@@H](Cc1cccc2cc[nH]c12)C(=O)N[C@H](CC(C)C)C(=O)N[C@@H](Cc1c[nH]c2ccccc12)C(=O)N[C@H](CC(C)C)C(=O)N[C@@H](Cc1c[nH]c2ccccc12)C(=O)NCCO)C(C)C)C(C)C)C(C)C,MCF7,SRB,,48 h,GI50,0.0365 µM
CC[C@H](C)[C@H](NC(=O)[C@H](CCCCN)NC(=O)[C@H](CCCCN)NC(=O)[C@H](CC(C)C)NC(=O)[C@H](CCCCN)NC(=O)[C@H](CCCCN)NC(=O)[C@H](Cc1ccccc1)NC(=O)[C@H](Cc1ccccc1)NC(=O)[C@H](CCCNC(=N)N)NC(=O)[C@H](CCCNC(=N)N)NC(=O)[C@@H](NC(=O)[C@H](CCCCN)NC(=O)[C@H](CCCNC(=N)N)NC(=O)[C@@H](NC(=O)[C@@H](N)Cc1ccc(O)cc1)[C@@H](C)CC)[C@@H](C)CC)C(=O)N[C@@H](CC(C)C)C(=O)N[C@@H](CCCCN)C(=O)N[C@@H](CCCCN)C(N)=O,SAOS-2,resazurin,,,IC50,> 20 µM
O=C(NCc1ccc(O)cc1)c1cn(Cc2ccc(F)cc2)c2ccc(Oc3ccccc3)cc2c1=O,MCF7,MTT,,24 h,IC50,> 500 µM
O=C1CCP(=S)(c2ccccc2)CC1,SW-620,MTT,,72 h,IC50,6.3 µM
O=C(NCc1ccccc1)c1cn(Cc2ccc(C(F)(F)F)cc2)c2ccc(Oc3ccccc3)cc2c1=O,MCF7,MTT,,24 h,IC50,9.4 µM
CC(C)C[C@@H](NC(=O)[C@H](C)NC(=O)CNC(=O)[C@@H](NC=O)C(C)C)C(=O)N[C@@H](C)C(=O)N[C@@H](C(=O)N[C@H](C(=O)N[C@@H](C(=O)N[C@@H](Cc1c[nH]c2ccccc12)C(=O)N[C@H](CC(C)C)C(=O)N[C@@H](Cc1ccc2[nH]ccc2c1)C(=O)N[C@H](CC(C)C)C(=O)N[C@@H](Cc1c[nH]c2ccccc12)C(=O)N[C@@H](C(=O)N[C@@H](Cc1c[nH]c2ccccc12)C(=O)NCCO)C(C)C)[C@H](C)O)C(C)C)C(C)C,MCF7,SRB,,48 h,GI50,0.878 µM
O=C(Nc1ccc(Cl)cc1)Nc1cccc(-c2cn(Cc3ccc(Br)cc3)nn2)c1,MCF7,CCK-8,50 µM,72 h,viability,86.8%
CC(C)C[C@@H](NC(=O)[C@H](C)NC(=O)CNC(=O)[C@@H](NC=O)C(C)C)C(=O)N[C@@H](C)C(=O)N[C@@H](C(=O)N[C@H](C(=O)N[C@@H](C(=O)N[C@@H](Cc1c[nH]c2ccccc12)C(=O)N[C@H](CC(C)C)C(=O)N[C@@H](Cc1cccc2[nH]ccc12)C(=O)N[C@H](CC(C)C)C(=O)N[C@@H](Cc1c[nH]c2ccccc12)C(=O)N[C@H](CC(C)C)C(=O)N[C@@H](Cc1c[nH]c2ccccc12)C(=O)NCCO)C(C)C)C(C)C)C(C)C,MCF7,SRB,,48 h,GI50,0.0684 µM
O=C1CCP(c2ccccc2)CC1,SW-620,MTT,,72 h,IC50,73.7 µM
